Source: ChEMBL document CHEMBL5724801, “EUbOPEN Chemogenomics Library - Multiplex” (2024)
Values joined by “and” are separate entries in the source; they are usually repeats but may differ in a detail not shown here. Identical values can stand only once.

Test system: Fibroblast
Experiment: Multiplex assay against human fibroblast
Type: toxicity, cell-based
Method in brief: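 Cells were classed with CellPathfinder machine-learning gating, first as Hoechst high-intensity objects or normal cells, then (normal cells) as healthy, pyknosed or fragmented nuclei, and finally (pyknosed cells) as mitotic or apoptotic. Staining of live cells at seeding used Hoechst33342, BioTracker Green Microtubule Cytoskeleton Dye, MitoTracker Red and Annexin V Alexa Fluor 680, with imaging on a CQ1 microscope at 37°C and 5% CO2 after compound addition. Tubulin, mitochondrial-mass and membrane-permeability phenotypes are per cents of healthy-nucleus cells.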

[1] = 12 h, 1 µM, compound concentration 1 uM
[2] = 12 h, 10 µM, compound concentration 10 uM
[3] = 24 h, 1 µM, compound concentration 1 uM
[4] = 24 h, 10 µM, compound concentration 10 uM
[5] = 48 h, 1 µM, compound concentration 1 uM
[6] = 48 h, 10 µM, compound concentration 10 uM

CSc1nc(NC2CCCC2)c([N+](=O)[O-])c(NC2CCCC2)n1 [GS-39783]
Population Apoptotic (%) [1]: 50% and 39% | Population Fragmented Nuclei (%) [1]: 16% and 28% | Population Healthy Nuclei (%) [1]: 66% and 46% | Population Hoechst High Intensity Objects (%) [1]: 3% and 5% | Population Membrane Permeable-Phenotype (%) [1]: 2% and 10% | Population Mitochondria Different-Phenotype (%) [1]: 6% and 10% | Population Mitotic Cells (%) [1]: 50% and 60% | Population Normal (%) [1]: 96% and 94% | Population Pyknosed Nuclei (%) [1]: 16% and 25% | Population Tubulin-Different-Phenotype (%) [1]: 29% and 57% | Total Cell Count [1]: 137 and 135 | Population Apoptotic (%) [2]: 54% and 36% | Population Fragmented Nuclei (%) [2]: 16% and 25% | Population Healthy Nuclei (%) [2]: 62% and 52% | Population Hoechst High Intensity Objects (%) [2]: 5% and 6% | Population Membrane Permeable-Phenotype (%) [2]: 0% and 4% | Population Mitotic Cells (%) [2]: 45% and 63% | Population Normal (%) [2]: 94% and 93% | Population Pyknosed Nuclei (%) [2]: 21% | Population Tubulin-Different-Phenotype (%) [2]: 39% and 70% | Total Cell Count [2]: 184 and 165 | Population Apoptotic (%) [3]: 30% and 32% | Population Fragmented Nuclei (%) [3]: 12% and 31% | Population Healthy Nuclei (%) [3]: 69% and 44% | Population Hoechst High Intensity Objects (%) [3]: 2% | Population Membrane Permeable-Phenotype (%) [3]: 3% and 10% | Population Mitochondria Different-Phenotype (%) [3]: 4% and 12% | Population Mitotic Cells (%) [3]: 69% and 67% | Population Normal (%) [3]: 97% | Population Pyknosed Nuclei (%) [3]: 17% and 23% | Population Tubulin-Different-Phenotype (%) [3]: 27% and 60% | Total Cell Count [3]: 132 and 133 | Population Apoptotic (%) [4]: 58% and 36% | Population Fragmented Nuclei (%) [4]: 17% and 25% | Population Healthy Nuclei (%) [4]: 65% and 52% | Population Hoechst High Intensity Objects (%) [4]: 2% and 7% | Population Membrane Permeable-Phenotype (%) [4]: 0% and 6% | Population Mitochondria Different-Phenotype (%) [4]: 4% and 10% | Population Mitotic Cells (%) [4]: 41% and 63% | Population Normal (%) [4]: 97% and 92% | Population Pyknosed Nuclei (%) [4]: 17% and 21% | Population Tubulin-Different-Phenotype (%) [4]: 33% and 57% | Total Cell Count [4]: 172 and 164 | Population Apoptotic (%) [5]: 70% and 33% | Population Fragmented Nuclei (%) [5]: 22% and 41% | Population Healthy Nuclei (%) [5]: 69% and 44% | Population Hoechst High Intensity Objects (%) [5]: 4% and 3% | Population Mitochondria Different-Phenotype (%) [5]: 5% and 14% | Population Mitotic Cells (%) [5]: 30% and 66% | Population Normal (%) [5]: 95% and 96% | Population Pyknosed Nuclei (%) [5]: 7% and 14% | Population Tubulin-Different-Phenotype (%) [5]: 29% and 60% | Total Cell Count [5]: 134 and 129 | Population Apoptotic (%) [6]: 66% and 60% | Population Fragmented Nuclei (%) [6]: 19% and 40% | Population Healthy Nuclei (%) [6]: 65% and 46% | Population Hoechst High Intensity Objects (%) [6]: 2% and 6% | Population Membrane Permeable-Phenotype (%) [6]: 1% and 6% | Population Mitochondria Different-Phenotype (%) [6]: 5% and 7% | Population Mitotic Cells (%) [6]: 33% and 40% | Population Normal (%) [6]: 97% and 93% | Population Pyknosed Nuclei (%) [6]: 14% and 13% | Population Tubulin-Different-Phenotype (%) [6]: 41% and 60% | Total Cell Count [6]: 168 and 193

CC(C)c1noc(N2CCC(COc3ccc(-c4ccc(S(C)(=O)=O)cc4)nc3)CC2)n1 [GSK-1292263]
Population Apoptotic (%) [1]: 38% and 29% | Population Fragmented Nuclei (%) [1]: 14% and 18% | Population Healthy Nuclei (%) [1]: 74% and 50% | Population Hoechst High Intensity Objects (%) [1]: 2% and 6% | Population Membrane Permeable-Phenotype (%) [1]: 0% and 4% | Population Mitochondria Different-Phenotype (%) [1]: 1% and 5% | Population Mitotic Cells (%) [1]: 61% and 70% | Population Normal (%) [1]: 97% and 93% | Population Pyknosed Nuclei (%) [1]: 11% and 31% | Population Tubulin-Different-Phenotype (%) [1]: 21% and 41% | Total Cell Count [1]: 189 and 149 | Population Apoptotic (%) [2]: 39% and 35% | Population Healthy Nuclei (%) [2]: 65% and 45% | Population Hoechst High Intensity Objects (%) [2]: 3% and 2% | Population Membrane Permeable-Phenotype (%) [2]: 1% and 6% | Population Mitochondria Different-Phenotype (%) [2]: 5% and 10% | Population Mitotic Cells (%) [2]: 60% and 64% | Population Normal (%) [2]: 96% and 97% | Population Pyknosed Nuclei (%) [2]: 26% and 27% | Population Tubulin-Different-Phenotype (%) [2]: 39% and 61% | Total Cell Count [2]: 162 and 145 | Population Apoptotic (%) [3]: 50% and 44% | Population Fragmented Nuclei (%) [3]: 9% and 20% | Population Healthy Nuclei (%) [3]: 78% and 53% | Population Hoechst High Intensity Objects (%) [3]: 3% and 7% | Population Membrane Permeable-Phenotype (%) [3]: 1% and 4% | Population Mitochondria Different-Phenotype (%) [3]: 0% and 2% | Population Mitotic Cells (%) [3]: 50% and 55% | Population Normal (%) [3]: 96% and 92% | Population Pyknosed Nuclei (%) [3]: 11% and 25% | Population Tubulin-Different-Phenotype (%) [3]: 17% and 41% | Total Cell Count [3]: 182 and 142 | Population Apoptotic (%) [4]: 52% and 46% | Population Fragmented Nuclei (%) [4]: 12% and 21% | Population Healthy Nuclei (%) [4]: 67% and 55% | Population Hoechst High Intensity Objects (%) [4]: 2% and 3% | Population Membrane Permeable-Phenotype (%) [4]: 1% and 10% | Population Mitochondria Different-Phenotype (%) [4]: 5% and 10% | Population Mitotic Cells (%) [4]: 47% and 53% | Population Normal (%) [4]: 97% and 96% | Population Pyknosed Nuclei (%) [4]: 20% and 23% | Population Tubulin-Different-Phenotype (%) [4]: 50% and 56% | Total Cell Count [4]: 168 and 123 | Population Apoptotic (%) [5]: 66% and 54% | Population Fragmented Nuclei (%) [5]: 19% and 27% | Population Healthy Nuclei (%) [5]: 74% and 47% | Population Hoechst High Intensity Objects (%) [5]: 3% and 8% | Population Membrane Permeable-Phenotype (%) [5]: 0% and 13% | Population Mitochondria Different-Phenotype (%) [5]: 1% and 4% | Population Mitotic Cells (%) [5]: 33% and 45% | Population Normal (%) [5]: 96% and 91% | Population Tubulin-Different-Phenotype (%) [5]: 22% and 55% | Total Cell Count [5]: 193 and 156 | Population Apoptotic (%) [6]: 63% and 50% | Population Fragmented Nuclei (%) [6]: 13% and 31% | Population Healthy Nuclei (%) [6]: 65% and 51% | Population Hoechst High Intensity Objects (%) [6]: 2% and 0% | Population Membrane Permeable-Phenotype (%) [6]: 0% and 9% | Population Mitochondria Different-Phenotype (%) [6]: 8% and 14% | Population Mitotic Cells (%) [6]: 36% and 50% | Population Normal (%) [6]: 97% and 100% | Population Pyknosed Nuclei (%) [6]: 20% and 17% | Population Tubulin-Different-Phenotype (%) [6]: 48% and 76% | Total Cell Count [6]: 164 and 125

CC[C@H](Nc1ncnc2[nH]cnc12)c1nc2cccc(F)c2c(=O)n1-c1ccccc1 [IDELALISIB]
Population Apoptotic (%) [1]: 12.5% and 30.56% | Population Fragmented Nuclei (%) [1]: 8.54% and 3.76% | Population Healthy Nuclei (%) [1]: 58.94% and 76.88% | Population Hoechst High Intensity Objects (%) [1]: 7.17% and 0% | Population Membrane Permeable-Phenotype (%) [1]: 3.45% and 2.8% | Population Mitochondria Different-Phenotype (%) [1]: 10.34% and 11.89% | Population Mitotic Cells (%) [1]: 87.5% and 69.44% | Population Normal (%) [1]: 92.83% and 100% | Population Pyknosed Nuclei (%) [1]: 32.52% and 19.35% | Population Tubulin-Different-Phenotype (%) [1]: 22.76% and 24.48% | Total Cell Count [1]: 265 and 186 | Population Apoptotic (%) [2]: 7.84% and 18.6% | Population Fragmented Nuclei (%) [2]: 13.24% and 8.44% | Population Healthy Nuclei (%) [2]: 63.47% and 72.44% | Population Hoechst High Intensity Objects (%) [2]: 0% | Population Membrane Permeable-Phenotype (%) [2]: 11.51% and 11.04% | Population Mitochondria Different-Phenotype (%) [2]: 16.55% and 16.56% | Population Mitotic Cells (%) [2]: 92.16% and 81.4% | Population Normal (%) [2]: 100% | Population Pyknosed Nuclei (%) [2]: 23.29% and 19.11% | Population Tubulin-Different-Phenotype (%) [2]: 53.24% and 61.96% | Total Cell Count [2]: 219 and 225 | Population Apoptotic (%) [3]: 12.5% and 29.41% | Population Fragmented Nuclei (%) [3]: 8.53% and 9.31% | Population Healthy Nuclei (%) [3]: 69.77% and 82.35% | Population Hoechst High Intensity Objects (%) [3]: 5.84% and 0% | Population Membrane Permeable-Phenotype (%) [3]: 6.11% and 1.79% | Population Mitochondria Different-Phenotype (%) [3]: 3.89% and 7.14% | Population Mitotic Cells (%) [3]: 87.5% and 70.59% | Population Normal (%) [3]: 94.16% and 100% | Population Pyknosed Nuclei (%) [3]: 21.71% and 8.33% | Population Tubulin-Different-Phenotype (%) [3]: 16.67% and 20.24% | Total Cell Count [3]: 274 and 204 | Population Apoptotic (%) [4]: 8.33% and 21.88% | Population Fragmented Nuclei (%) [4]: 9.91% and 5.37% | Population Healthy Nuclei (%) [4]: 73.87% and 79.02% | Population Hoechst High Intensity Objects (%) [4]: 0% | Population Membrane Permeable-Phenotype (%) [4]: 9.15% and 6.79% | Population Mitochondria Different-Phenotype (%) [4]: 15.24% and 12.35% | Population Mitotic Cells (%) [4]: 91.67% and 78.12% | Population Normal (%) [4]: 100% | Population Pyknosed Nuclei (%) [4]: 16.22% and 15.61% | Population Tubulin-Different-Phenotype (%) [4]: 46.95% and 64.2% | Total Cell Count [4]: 222 and 205 | Population Apoptotic (%) [5]: 40.74% and 37.5% | Population Fragmented Nuclei (%) [5]: 8.52% and 5.13% | Population Healthy Nuclei (%) [5]: 81.48% and 90.77% | Population Hoechst High Intensity Objects (%) [5]: 7.22% and 0% | Population Membrane Permeable-Phenotype (%) [5]: 1.36% and 3.39% | Population Mitochondria Different-Phenotype (%) [5]: 11.36% and 3.39% | Population Mitotic Cells (%) [5]: 59.26% and 62.5% | Population Normal (%) [5]: 92.78% and 100% | Population Pyknosed Nuclei (%) [5]: 10% and 4.1% | Population Tubulin-Different-Phenotype (%) [5]: 9.09% and 16.95% | Total Cell Count [5]: 291 and 195 | Population Apoptotic (%) [6]: 25% and 23.81% | Population Fragmented Nuclei (%) [6]: 12.65% and 4.81% | Population Healthy Nuclei (%) [6]: 82.45% and 85.1% | Population Hoechst High Intensity Objects (%) [6]: 0% | Population Membrane Permeable-Phenotype (%) [6]: 3.96% and 10.73% | Population Mitochondria Different-Phenotype (%) [6]: 11.39% and 11.3% | Population Mitotic Cells (%) [6]: 75% and 76.19% | Population Normal (%) [6]: 100% | Population Pyknosed Nuclei (%) [6]: 4.9% and 10.1% | Population Tubulin-Different-Phenotype (%) [6]: 30.2% and 57.06% | Total Cell Count [6]: 245 and 208
